Assay [1] has as its target T1, Ecdysone receptor (Bombyx mori) (UniProt P49881).
T1 sequence (whole entry): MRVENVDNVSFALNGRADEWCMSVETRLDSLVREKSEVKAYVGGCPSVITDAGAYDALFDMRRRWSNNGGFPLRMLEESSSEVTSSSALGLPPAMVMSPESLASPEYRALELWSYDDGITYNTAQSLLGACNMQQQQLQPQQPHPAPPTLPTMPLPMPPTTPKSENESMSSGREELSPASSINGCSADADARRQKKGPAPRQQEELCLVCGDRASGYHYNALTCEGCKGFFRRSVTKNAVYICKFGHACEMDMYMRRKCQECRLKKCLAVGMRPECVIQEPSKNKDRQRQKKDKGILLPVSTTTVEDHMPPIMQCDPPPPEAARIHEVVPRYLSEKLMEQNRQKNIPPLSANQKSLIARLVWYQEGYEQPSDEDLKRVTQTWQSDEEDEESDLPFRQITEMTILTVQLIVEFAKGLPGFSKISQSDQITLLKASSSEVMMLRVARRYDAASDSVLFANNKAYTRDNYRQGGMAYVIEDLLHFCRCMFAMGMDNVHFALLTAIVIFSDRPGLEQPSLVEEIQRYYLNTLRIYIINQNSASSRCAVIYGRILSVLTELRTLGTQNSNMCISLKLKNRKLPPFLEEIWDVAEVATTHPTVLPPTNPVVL
In words: Ratio of maximum level of gene expression (ecdysone receptor and beta-galactosidase receptor) of compound to maximum level of gene expression with GSTM-E expressed as RMFI. The format is functional. The procedure, abridged: (§1)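 HEK-293 clone Z3 stably expressing BmEcR with a β-galactosidase reporter, selected with G418 (450) and puromycin (100 ng/mL). Cells seeded at 2.5 × 10⁴ cells/mL and held 24 h at 37 °C in 5% CO₂. Ligands came from 10 mM DMSO stocks diluted […] in medium, with final DMSO 0.03%. Bioluminescent β-gal read at 48 h, room temperature. Fold induction is treated RLU over DMSO RLU. EC50 is the dose giving 50% of maximum transactivation. RMFI is maximum expression relative to that of the standard agonist control.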

The target of assay [2] is T2, Ecdysone receptor (Bombyx mori, UniProt P49881).
T2 sequence (P49881 whole entry): T1 sequence (whole entry)
As to the kind of experiment: Dose affording 50% of maximum transactivation for ecdysone receptor from Bombyx mori (BmEcR) and a beta-galactosidase reporter gene in HEK293 cell-line. It is filed as functional, cell-based. The procedure, abridged: as §1
Background: A reporter such as luciferase makes a cellular process visible.

Assay [3] concerns the target T3, Ecdysone receptor (Choristoneura fumiferana, UniProt O77240).
T3 sequence (O77240 whole entry): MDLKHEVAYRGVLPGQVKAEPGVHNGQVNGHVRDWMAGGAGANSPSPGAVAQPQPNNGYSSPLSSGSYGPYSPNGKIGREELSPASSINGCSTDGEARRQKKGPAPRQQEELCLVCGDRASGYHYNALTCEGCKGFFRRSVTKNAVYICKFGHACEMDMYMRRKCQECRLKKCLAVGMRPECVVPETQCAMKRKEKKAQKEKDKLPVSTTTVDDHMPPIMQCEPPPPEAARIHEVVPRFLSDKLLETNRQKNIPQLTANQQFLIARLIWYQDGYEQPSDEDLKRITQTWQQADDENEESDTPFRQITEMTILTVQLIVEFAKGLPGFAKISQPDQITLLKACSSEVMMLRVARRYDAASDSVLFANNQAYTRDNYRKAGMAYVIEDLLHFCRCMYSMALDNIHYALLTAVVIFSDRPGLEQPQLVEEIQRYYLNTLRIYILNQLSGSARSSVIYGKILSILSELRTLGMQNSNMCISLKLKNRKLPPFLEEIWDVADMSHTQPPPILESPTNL
As to the kind of experiment: Dose affording 50% of maximum transactivation for ecdysone receptor from Choristoneura fumiferana (CfEcR) and a luciferase reporter gene in CHO cells. The format is functional, cell-based. In outline:
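CHO cells stably carrying GAL4 DBD(1-147)-CfEcR(DEF) and VP16-bRXR-LmUSP chimera cassettes (Zeocin selection), plus GAL4 RE-luciferase reporter (clone 27-63, hygromycin). Cells plated at 2.5 × 10⁴ cells mL⁻¹. DMSO ligand stocks diluted 300-fold; 8 concentrations, 33 to 0.01. Luciferase read 48 h after treatment. Value is the dose giving 50% of maximum transactivation.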

Assay [4] addresses T4, Ecdysone receptor (Choristoneura fumiferana) (UniProt O77240).
T4 sequence (whole entry): T3 sequence (O77240 whole entry)
As to the kind of experiment: Ratio of maximum level of gene expression (ecdysone receptor and luciferase gene) of compound to maximum level of gene expression with GSTM-E expressed as RMFI. It is filed as functional. In outline: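 CHO clone 27-63 stably carries GAL4 DBD–CfEcR(DEF) plus VP16–RXR/LmUSP chimera, selected with Zeocin. A GAL4-RE luciferase reporter was added and selected with hygromycin. Cells plated at 2.5 × 10⁴ cells/mL. DMSO ligand stocks diluted 300-fold, tested at 8 concentrations from 33 to 0.01. Luciferase measured 48 h after treatment. RMFI is maximum expression relative to that of the standard agonist control.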

What is called EC50 is the concentration needed to bring the measured effect to its halfway point. In the case of `COc1cccc(C(=O)NC2(C(=O)c3cc(C)cc(C)c3)CC2)c1C`, the Ratio in assay [1] turned out to be 0.22; in assay [4], 0.09. The concentration for a half-maximal effect (EC50) is 20400 nM on Ecdysone receptor [2] and 33300 nM at Ecdysone receptor [3].

Consider `CCc1c(OC)cccc1C(=O)NN(C(=O)c1cc(C)cc(C)c1)C(C)(C)C`, for which the Ratio in assay [1] and in assay [4] was 1 each time. In addition, the EC50 came out at 250 nM at Ecdysone receptor [2] and 410 nM on Ecdysone receptor [3].

In the case of `COc1cccc(C(=O)NC2(C(=O)c3cc(C)cc(C)c3)CCCCCC2)c1C`, the Ratio in assay [1] is 0.69; in assay [4], 0.88. In addition, the concentration giving a half-maximal response (EC50) came to 1610 nM on Ecdysone receptor [2] and 2970 nM on Ecdysone receptor [3].

On to `COc1cccc(C(=O)NC2(C(=O)c3cc(C)cc(C)c3)CCS(=O)(=O)CC2)c1C`, for which the Ratio in assay [1] was 0.1; in assay [4], 0.04. The values for the EC50 at Ecdysone receptor [2] and at Ecdysone receptor [3] were 15000 nM and 30000 nM, respectively.

For `CCc1c(C(=O)NC2(C(=O)c3cc(C)cc(C)c3)CCCCC2)ccc2c1OCCO2`, the values for the Ratio in assay [1] and in assay [4] were 0.89 and 0.91, respectively. Besides, the EC50 is 740 nM at Ecdysone receptor [2] and 390 nM at Ecdysone receptor [3].

With `COc1cccc(C(=O)NC2(C(=O)c3cc(C)cc(C)c3)CCCC2)c1C`, the results for the Ratio in assay [1] and in assay [4] were 0.85 and 0.86, respectively. The EC50 at Ecdysone receptor [2] worked out at 1870 nM; at Ecdysone receptor [3], 1910 nM.

For `COc1ccccc1C(=O)C1(NC(=O)c2cccc(OC)c2C)CCCC1`, the Ratio amounted to 0.7 in assay [1] and 0.67 in assay [4]. In addition, the EC50 on Ecdysone receptor [2] came out at 5160 nM; at Ecdysone receptor [3], 6610 nM.

For the compound `Cc1cc(C)cc(C(=O)C2(NC(=O)c3ccc4c(c3C)OCO4)CCCCC2)c1`, the Ratio in assay [1] was found to be 0.81; in assay [4], 0.91. The EC50 was found to be 3680 nM at Ecdysone receptor [2] and 3220 nM on Ecdysone receptor [3].

For the compound `CCc1c(OC)cccc1C(=O)NC1(C(=O)c2cc(C)cc(C)c2)CCCCC1`, the Ratio worked out at 0.85 in assay [1] and 0.89 in assay [4]. In addition, the EC50 on Ecdysone receptor [2] came out at 1810 nM; at Ecdysone receptor [3], 1250 nM.

As to `COc1cccc(C(=O)NC2(C(=O)c3cc(C)cc(C)c3)CCSCC2)c1C`, the values for the Ratio in assay [1] and in assay [4] were 0.98 and 0.85, respectively. The concentration for a half-maximal effect (EC50) worked out at 1600 nM on Ecdysone receptor [2] and 1800 nM on Ecdysone receptor [3].

`COc1cccc(C(=O)NC2(C(=O)c3cc(C)cc(C)c3)CCOCC2)c1C`: the values for the Ratio in assay [1] and in assay [4] were 0.18 and 0.96, respectively. Also, the EC50 at Ecdysone receptor [2] and on Ecdysone receptor [3] was 10000 nM each time.

As for `COc1cccc(C(=O)NN(C(=O)c2cc(C)cc(C)c2)C(C)(C)C)c1C` [METHOXYFENOZIDE], the results for the Ratio in assay [1] and in assay [4] were 1.03 and 1.02, respectively. Further, the EC50 stood at 100 nM on Ecdysone receptor [2] and 280 nM on Ecdysone receptor [3].

Turning to `CCc1ccc(C(=O)NC2(C(=O)c3cc(C)cc(C)c3)CCCCC2)cc1`, in assay [1], the Ratio came out at 0.63. Moreover, the response at Ecdysone receptor [2] was half-maximal at 1510 nM (EC50).

Turning to `COc1cccc(C(=O)NC2(C(=O)c3cc(C)cc(C)c3)CCC2)c1C`, the Ratio in assay [1] amounted to 0.69; in assay [4] it was 0.89. Further, the results for the half-maximal effective concentration (EC50) at Ecdysone receptor [2] and on Ecdysone receptor [3] were 8520 nM and 10000 nM, respectively.

For `COc1cccc(C(=O)NC2(C(=O)c3cc(C)cc(C)c3)CCCCC2)c1C`, the Ratio was 0.99 in assay [1] and 0.96 in assay [4]. The EC50 at Ecdysone receptor [2] came out at 1410 nM; on Ecdysone receptor [3], 1110 nM.

Take `COc1ccccc1C(=O)C1(NC(=O)c2cccc(OC)c2C)CCCCC1`: the Ratio in assay [1] amounted to 0.84; in assay [4], 0.71. Also, the EC50 on Ecdysone receptor [2] is 980 nM; on Ecdysone receptor [3], 1030 nM.

As to `COc1cccc(C(=O)NC(C)(C)C(=O)c2cc(C)cc(C)c2)c1C`, the Ratio came to 0.17 in assay [1] and 0.29 in assay [4]. Further, the EC50 was 10000 nM on Ecdysone receptor [2] and 41900 nM at Ecdysone receptor [3].

As for `CCC(CC)(NC(=O)c1cccc(OC)c1C)C(=O)c1cc(C)cc(C)c1`, the Ratio in assay [1] turned out to be 0.61; in assay [4], 0.54. Also, the concentration giving a half-maximal response (EC50) was 4530 nM on Ecdysone receptor [2] and 6230 nM at Ecdysone receptor [3].

Consider `COc1ccccc1C(=O)C1(NC(=O)c2cccc(OC)c2C)CCCCCC1`, for which the figures for the Ratio in assay [1] and in assay [4] were 0.78 and 0.66, respectively. For the same compound, the figures for the 50% effective concentration (EC50) at Ecdysone receptor [2] and at Ecdysone receptor [3] were 1940 nM and 3360 nM, respectively.

Values taken from ChEMBL document CHEMBL1136517, “Optimization of alpha-acylaminoketone ecdysone agonists for control of gene expression” (Bioorg Med Chem Lett, 2003).
